ChEMBL document CHEMBL2150901, “Synthesis and biological activity of tricyclic cycloalkylimidazo-, pyrimido- and diazepinopurinediones” (Eur J Med Chem, 2011)
Active and inactive are the calls of the source. The rule behind the calls is not given here.

How the values were obtained:
[1] = tested on: Rattus norvegicus; assay: Neurotoxicity in Sprague-Dawley albino rat assessed as minimal motor impairment at 30 mg/kg, po after 1 hr by rotorod test; type: toxicity, organism-based; design: dose 30 mg/kg, route oral; settings: in vivo
Procedure, shortened: (§1)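 Male Sprague-Dawley albino rats (100–150 g), groups of 4. Oral suspension in 0.5% methylcellulose/water. Protection assessed by maximal electroshock or subcutaneous pentylenetetrazole; motor impairment by rotorod. Time points 0.25–4 h. Value is protected (or toxic)/tested animals.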

[2] = tested on: Rattus norvegicus; assay: Anticonvulsant activity in Sprague-Dawley albino rat assessed as protection against maximal electroshock-induced seizures at 30 mg/kg, po after 1 hr; type: functional, organism-based; design: dose 30 mg/kg; procedure, shortened: as §1
[3] = tested on: Mus musculus; assay: Anticonvulsant activity in F1 albino mouse assessed as protection against subcutaneous pentylenetetrazole-induced seizures at 100 mg/kg, ip after 0.5 hrs; type: functional, organism-based; design: dose 100 mg/kg
Procedure, shortened: (§2)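 Male albino F-1 mice (18–25 g), groups of 1–5 (rotorod 2–8). Compound given ip as a suspension in 0.5% methylcellulose at 30, 100 and 300 mg/kg. Seizures by maximal electroshock or subcutaneous pentylenetetrazole; neurotoxicity by rotorod. Read at 0.5 and 4 h, with some at 0.25, 1 and 2 h. Value is the minimum active dose, with protected (or toxic)/tested animals.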

[4] = tested on: Rattus norvegicus; assay: Anticonvulsant activity in Sprague-Dawley albino rat assessed as protection against maximal electroshock-induced seizures at 30 mg/kg, po after 4 hrs; type: functional, organism-based; design: dose 30 mg/kg; procedure, shortened: as §1
[5] = tested on: Rattus norvegicus; assay: Neurotoxicity in Sprague-Dawley albino rat assessed as minimal motor impairment at 30 mg/kg, po after 0.25 hrs by rotorod test; type: toxicity, organism-based; design: dose 30 mg/kg, route oral; settings: in vivo; procedure, shortened: as §1
[6] = tested on: Mus musculus; assay: Neurotoxicity in F1 albino mouse assessed as minimal motor impairment at 300 mg/kg, ip after 0.25 hrs by rotorod test; type: toxicity, organism-based; design: dose 300 mg/kg, route intraperitoneal; settings: in vivo; procedure, shortened: as §2
[7] = tested on: Mus musculus; assay: Anticonvulsant activity in F1 albino mouse assessed as protection against subcutaneous pentylenetetrazole-induced seizures at 300 mg/kg, ip after 4 hrs; type: functional, organism-based; design: dose 300 mg/kg; procedure, shortened: as §2
[8] = species on record: Rattus norvegicus; assay: Selectivity ratio of Ki for adenosine A1 receptor in rat brain cortical membrane to Ki for adenosine A2A receptor in rat brain striatal membrane; type: cell membranes
Procedure, shortened: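 Ki ratios from radioligand competition binding. Rat A1 used brain cortical membranes and rat A2A used brain striatal membranes. Human A1 and A2A used membranes of CHO cells expressing the receptors. A1 radioligand [³H]CCPA; A2A radioligand [³H]MSX-2. Potent compounds were tested at 6–7 concentrations spanning 3 orders of magnitude.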

[9] = tested on: Mus musculus; assay: Anticonvulsant activity in F1 albino mouse assessed as protection against maximal electroshock-induced seizures at 100 mg/kg, ip after 0.5 hrs; type: functional, organism-based; design: dose 100 mg/kg; procedure, shortened: as §2
[10] = tested on: Rattus norvegicus; assay: Anticonvulsant activity in Sprague-Dawley albino rat assessed as protection against subcutaneous pentylenetetrazole-induced seizures at 50 mg/kg, po after 2 hrs; type: functional, organism-based; design: dose 50 mg/kg; procedure, shortened: as §1
[11] = target: Adenosine receptor A2a (Rattus norvegicus, UniProt P30543); assay: Displacement of [3H]MSX-2 from adenosine A2A receptor in rat brain striatal membrane; type: cell membranes
[12] = tested on: Mus musculus; assay: Neurotoxicity in F1 albino mouse assessed as minimal motor impairment at 300 mg/kg, ip after 0.5 hrs by rotorod test; type: toxicity, organism-based; design: dose 300 mg/kg, route intraperitoneal; settings: in vivo; procedure, shortened: as §2
[13] = tested on: Mus musculus; assay: Anticonvulsant activity in F1 albino mouse assessed as protection against maximal electroshock-induced seizures at 300 mg/kg, ip after 4 hrs; type: functional, organism-based; design: dose 300 mg/kg; procedure, shortened: as §2
[14] = target: T1, Adenosine receptor A1 (Rattus norvegicus, UniProt P25099); assay: Displacement of [3H]CCPA from adenosine A1 receptor in rat brain cortical membrane; type: cell membranes
T1 sequence (P25099 whole entry): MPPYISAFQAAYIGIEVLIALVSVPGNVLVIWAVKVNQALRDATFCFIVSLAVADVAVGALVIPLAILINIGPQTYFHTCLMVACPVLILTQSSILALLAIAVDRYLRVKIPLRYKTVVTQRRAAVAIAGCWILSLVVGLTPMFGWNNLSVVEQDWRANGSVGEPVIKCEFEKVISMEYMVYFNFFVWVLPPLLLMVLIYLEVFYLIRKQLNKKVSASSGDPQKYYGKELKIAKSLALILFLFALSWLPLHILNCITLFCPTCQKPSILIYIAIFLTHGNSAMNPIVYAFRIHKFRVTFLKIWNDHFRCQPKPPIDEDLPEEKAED

[15] = tested on: Rattus norvegicus; assay: Neurotoxicity in Sprague-Dawley albino rat assessed as minimal motor impairment at 30 mg/kg, po after 4 hrs by rotorod test; type: toxicity, organism-based; design: dose 30 mg/kg, route oral; settings: in vivo
Procedure, shortened: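 Male Sprague-Dawley albino rats (100–150 g), groups of 4, dosed orally with a suspension in 0.5% methylcellulose/water. Neurotoxicity was scored as minimal motor impairment on the rotorod at 0.25, 0.5, 1 and 4 h. Results are reported as animals showing toxicity per animals tested.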

[16] = tested on: Mus musculus; assay: Anticonvulsant activity in F1 albino mouse assessed as protection against subcutaneous pentylenetetrazole-induced seizures at 300 mg/kg, ip after 1 hr; type: functional, organism-based; design: dose 300 mg/kg; procedure, shortened: as §2
[17] = tested on: Mus musculus; assay: Anticonvulsant activity in F1 albino mouse assessed as protection against subcutaneous pentylenetetrazole-induced seizures at 300 mg/kg, ip after 0.25 hrs; type: functional, organism-based; design: dose 300 mg/kg; procedure, shortened: as §2
[18] = tested on: Rattus norvegicus; assay: Anticonvulsant activity in Sprague-Dawley albino rat assessed as protection against subcutaneous pentylenetetrazole-induced seizures at 50 mg/kg, po after 1 hr; type: functional, organism-based; design: dose 50 mg/kg; procedure, shortened: as §1
[19] = tested on: Mus musculus; assay: Anticonvulsant activity in F1 albino mouse assessed as protection against maximal electroshock-induced seizures at 300 mg/kg, ip after 0.25 hrs; type: functional, organism-based; design: dose 300 mg/kg; procedure, shortened: as §2
[20] = tested on: Mus musculus; assay: Neurotoxicity in F1 albino mouse assessed as minimal motor impairment at 300 mg/kg, ip after 4 hrs by rotorod test; type: toxicity, organism-based; design: dose 300 mg/kg, route intraperitoneal; settings: in vivo; procedure, shortened: as §2
[21] = tested on: Mus musculus; assay: Anticonvulsant activity in F1 albino mouse assessed as protection against maximal electroshock-induced seizures at 300 mg/kg, ip after 1 hr; type: functional, organism-based; design: dose 300 mg/kg; procedure, shortened: as §2
[22] = tested on: Rattus norvegicus; assay: Anticonvulsant activity in Sprague-Dawley albino rat assessed as protection against subcutaneous pentylenetetrazole-induced seizures at 50 mg/kg, po after 4 hrs; type: functional, organism-based; design: dose 50 mg/kg; procedure, shortened: as §1
[23] = tested on: Rattus norvegicus; assay: Neurotoxicity in Sprague-Dawley albino rat assessed as minimal motor impairment at 30 mg/kg, po after 0.5 hrs by rotorod test; type: toxicity, organism-based; design: dose 30 mg/kg, route oral; settings: in vivo; procedure, shortened: as §1
[24] = tested on: Rattus norvegicus; assay: Anticonvulsant activity in Sprague-Dawley albino rat assessed as protection against subcutaneous pentylenetetrazole-induced seizures at 50 mg/kg, po after 0.25 hrs; type: functional, organism-based; design: dose 50 mg/kg; procedure, shortened: as §1
[25] = tested on: Rattus norvegicus; assay: Anticonvulsant activity in Sprague-Dawley albino rat assessed as protection against subcutaneous pentylenetetrazole-induced seizures at 50 mg/kg, po after 0.5 hrs; type: functional, organism-based; design: dose 50 mg/kg; procedure, shortened: as §1
[26] = tested on: Rattus norvegicus; assay: Anticonvulsant activity in Sprague-Dawley albino rat assessed as protection against maximal electroshock-induced seizures at 30 mg/kg, po after 2 hrs; type: functional, organism-based; design: dose 30 mg/kg; procedure, shortened: as §1
[27] = tested on: Mus musculus; assay: Neurotoxicity in F1 albino mouse assessed as minimal motor impairment at 300 mg/kg, ip after 1 hr by rotorod test; type: toxicity, organism-based; design: dose 300 mg/kg, route intraperitoneal; settings: in vivo; procedure, shortened: as §2
[28] = tested on: Rattus norvegicus; assay: Anticonvulsant activity in Sprague-Dawley albino rat assessed as protection against maximal electroshock-induced seizures at 30 mg/kg, po after 0.5 hrs; type: functional, organism-based; design: dose 30 mg/kg; procedure, shortened: as §1

Sequence of Adenosine receptor A2a (P30543 whole entry): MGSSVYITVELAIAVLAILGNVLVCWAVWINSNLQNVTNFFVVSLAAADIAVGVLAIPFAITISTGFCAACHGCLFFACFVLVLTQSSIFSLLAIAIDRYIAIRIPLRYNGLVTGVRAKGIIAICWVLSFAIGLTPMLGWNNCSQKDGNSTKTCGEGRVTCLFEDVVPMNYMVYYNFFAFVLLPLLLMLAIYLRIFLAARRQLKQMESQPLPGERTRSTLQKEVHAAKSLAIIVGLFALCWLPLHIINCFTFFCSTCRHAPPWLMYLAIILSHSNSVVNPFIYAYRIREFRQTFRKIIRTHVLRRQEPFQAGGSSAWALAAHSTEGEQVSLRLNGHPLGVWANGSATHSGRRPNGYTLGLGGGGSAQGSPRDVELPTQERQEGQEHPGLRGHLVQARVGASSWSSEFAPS

`C[C@@H](C1CCCCC1)N1CCCn2c1nc1c2c(=O)n(C)c(=O)n1C` was tested, and the Activity [1] was “Non-toxic”, the Activity [2] was “Active” and the Activity [3] was “inactive”. The Activity [4] was “inactive”, the Activity [5] was “Non-toxic” and the Activity [6] was “Non-toxic”. The Activity [7] was “inactive”, the Ratio Ki [8] was 13 and the Activity [9] was “Active”. For the same compound, the Activity [10] was “inactive”, the Ki [11] was 0.887 µM and the Activity [12] was “Non-toxic”. For the same compound, the Activity [13] was “inactive”, the Ki [14] was 11.9 µM and the Activity [15] was “Non-toxic”. For the same compound, the Activity [16] was “inactive”, the Activity [17] was “inactive” and the Activity [18] was “inactive”. For the same compound, the Activity [19] was “inactive”, the Activity [20] was “Non-toxic” and the Activity [21] was “inactive”. For the same compound, the Activity [22] was “inactive”, the Activity [23] was “Non-toxic” and the Activity [24] was “inactive”. For the same compound, the Activity [25] was “inactive”, the Activity [26] was “inactive” and the Activity [27] was “Non-toxic”. For the same compound, the Activity [28] was “inactive”.
